# Screening results (PubChem)
# TNAP inh no acc = inhibitors of human TNAP without phosphate acceptor | inhibition, % at 20 µM | 200,000 compounds, 0.26% hits | P05186 | AID 1012 | purified TNAP, CDP-star luminescence, 30 min;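 active = tissue-nonspecific alkaline phosphatase inhibition above about 50% at 20 µM in the single-dose screen, limit read from the data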
# Target sequence (P05186 whole entry, looked up): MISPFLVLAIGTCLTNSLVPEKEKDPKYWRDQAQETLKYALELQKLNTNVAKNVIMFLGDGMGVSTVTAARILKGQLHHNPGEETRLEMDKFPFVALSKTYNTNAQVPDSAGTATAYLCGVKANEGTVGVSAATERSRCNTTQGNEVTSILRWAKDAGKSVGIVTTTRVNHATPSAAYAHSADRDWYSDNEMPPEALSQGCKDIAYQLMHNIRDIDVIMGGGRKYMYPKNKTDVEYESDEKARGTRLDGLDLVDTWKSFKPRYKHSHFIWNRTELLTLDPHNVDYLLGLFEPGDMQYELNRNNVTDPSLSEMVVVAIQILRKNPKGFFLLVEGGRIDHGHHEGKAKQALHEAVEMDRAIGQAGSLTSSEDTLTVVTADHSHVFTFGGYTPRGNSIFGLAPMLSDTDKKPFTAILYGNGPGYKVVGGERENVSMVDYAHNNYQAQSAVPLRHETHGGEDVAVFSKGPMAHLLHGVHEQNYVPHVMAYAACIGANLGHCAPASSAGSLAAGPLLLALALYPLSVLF
# TNAP inh hi DEA = inhibitors of human TNAP at high phosphate acceptor concentration; P05186; purified TNAP, CDP-star luminescence, 1 M DEA; inhibition, % at 20 µM; 200,000 compounds, 0.03% hits;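 active = over 50% inhibition of tissue-nonspecific alkaline phosphatase at 20 µM in the single-dose screen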
# TNAP act hi DEA = activators of human TNAP at high phosphate acceptor concentration | P05186 | purified TNAP, CDP-star luminescence, 1 M DEA, 30 min; active compounds read high; 0 = EDTA background, 1 = DMSO-only activity | activation factor at 20 µM | 200,000 tested, under 10 active | AID 1136;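 active = activation factor at least 2 at 20 µM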
#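 Measured by: Luminescent substrate turnover signal | Test system: Human TNAP | Input: TNAP 1/800 final | Dosing: 20 µM single point | Schedule: 30 min, room temperature | Controls: EDTA wells as negative control, DMSO wells as positive control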
# PKD1 kinase inh = blocks activity of human protein kinase D1; 200,000 compounds, 0.056% hits; Q15139; PKD1 kinase fluorescence polarization assay; inhibition, % (no concentration beside the values); in the data active = inhibition above about 50%
# Arbovirus anti = blocks arbovirus infection. arbovirus infection cell-based antiviral screen. inhibition, % at 10 µM. 200,000 compounds, 0.37% hits; in the data active = inhibition above about 30%
# Hits are given with their value; i = inactive. Most compounds without a hit are left out; they make up all but 0.72% or so of the library.
SMILES,TNAP inh no acc,TNAP inh hi DEA,TNAP act hi DEA,PKD1 kinase inh,Arbovirus anti
COc1cc(CC(=O)OCC(=O)NCC(C)C)cc(OC)c1OC,i,i,i,i,i
CCc1c(C)[nH]c2nc3ccccc3n2c1=O,51.1,i,i,i,i
COc1cc(-c2cc(=O)c3c(O)c(OC)c(OC)c(O)c3o2)ccc1O,64.3,i,i,i,i
Cc1ccc(C)c(C(=O)NC(C)CCc2ccccc2)c1 (stereo not given),i,i,i,i,i
O=C(CSc1nc(-c2ccccc2)nn1C(=O)c1ccccc1)Nc1cccc([N+](=O)[O-])c1,54.0,i,i,i,i
COc1ccc(CCNCC(O)c2ccccc2)cc1 (stereo not given),i,i,i,i,31
COc1cc2[nH]c(=O)n(Cc3ccc(C(=O)NC4CCCC4)cc3)c(=O)c2cc1OC,i,i,i,i,i
CC(C)NC(=O)c1ccc(-n2c(=S)[nH]c3ccccc3c2=O)cc1,i,i,i,i,i
CCOC(=O)c1n[nH]c2ccccc12,57.6,i,i,i,i
Oc1cc2c(cc1O)[C@@H](c1ccccc1)CNCC2,66.1,i,i,i,i
O=C(CSc1ccc2ccccc2c1)NCCc1ccc(O)c(O)c1,53.6,i,i,i,i
C=C(C)CN(CC)C(=O)CSc1nc(O)cc(=O)n1C1CCCC1,i,i,i,i,30.1
COc1cccc(C2C=C(c3ccc(Br)s3)Nc3ncnn32)c1OC (stereo not given),i,i,i,i,i
Cc1ccc(S(=O)(=O)Nc2n[nH]nc2C(=O)NC2CCCCC2)cc1,i,i,i,i,i
COc1ccc(Cn2c(=O)[nH]c3cc(C(=O)NC4CCCC4)ccc3c2=O)cc1,i,i,i,56,i
O=C(Cn1cc(C(=O)C(F)(F)F)c2ccccc21)N1CCOCC1,i,i,i,i,i
COC(=O)c1ccccc1NC(=O)CN1CCC(n2nnc3cc(F)ccc32)CC1,i,i,i,i,40
Brc1ccc(C2NCCS2)cc1 (stereo not given),72,i,i,i,i
Cc1cc(C(=O)Nc2sc3c(c2C#N)CCC3)no1,i,i,i,i,i
CC(C)C(NC(=O)OCc1ccccc1)C(=O)N1CCOCCOCCOCC1 (stereo not given),i,i,i,i,i
CCCn1c(NCc2cc(C)ccc2O)nc2ccccc21,i,i,i,i,35.9
Cc1c(Br)c(=O)oc2c(Br)c(O)ccc12,i,i,i,i,i
Cc1ccc(S(=O)(=O)NCC(=O)OCC(=O)NC(=O)NC2CCCC2)cc1,i,i,i,i,i
O=C(Cn1c(NCCO)nc2ccccc21)c1ccccc1,i,i,i,i,i
COC(=O)c1cc(NC(=S)NCc2ccc(Cl)cc2)cc(C(=O)OC)c1,i,i,i,i,31.9
SMILES,TNAP inh no acc,TNAP inh hi DEA,TNAP act hi DEA,PKD1 kinase inh,Arbovirus anti
COc1ccc(CCN=C(N)NS(=O)(=O)c2ccc(C)c(C)c2)cc1,i,i,i,i,i
O=C(Cn1c(=O)oc2ccccc21)NCCc1ccccc1Cl,i,i,i,i,i
CCNC(=O)CC(=O)Nc1ccccc1C(=O)O,i,i,i,i,i
CC(NC(=O)C1c2ccccc2Oc2ccccc21)C1CCCO1 (stereo not given),i,i,i,i,i
COC(=O)c1cc(-c2cccs2)[nH]n1,96,i,i,i,i
O=C(NNC1=Nc2cccc3cccc1c23)c1ccc(Br)cc1,i,i,i,50,i
CCc1n[nH]c2c1/C(=N\O)CC(C)(C)C2,i,i,i,i,i
Cc1ccc(C(=O)Nc2ccccc2SCC2CSc3nc4ccccc4c(=O)n32)cc1 (stereo not given),i,i,i,i,42
COc1cccc(NC(=O)C2CCC(CNS(=O)(=O)c3cccs3)CC2)c1 (stereo not given),i,i,i,i,i
O=C1c2ccccc2C(=O)N1n1cccc1,i,i,i,i,i
Cc1csc(NC(=O)CN2C(=O)C3CC=CCC3C2=O)n1 (stereo not given),i,i,i,i,31.2
CCn1c(SCC(=O)c2ccc(O)c(O)c2)nnc1-c1ccc(C)cc1,52.7,i,i,i,i
CC(C)(C)OC(=O)N1CCC2(CC1)C(C#N)=C(N)OC1=C2C(=O)CCC1,i,i,i,i,i
COc1cc(C2C(C#N)=C(N)Oc3n[nH]c(-c4cccs4)c32)cc(OC)c1O (stereo not given),54,i,i,i,i
Cc1cccc(Cn2nc(C)cc2NC(=O)CCCn2ccc([N+](=O)[O-])n2)c1,i,i,i,i,i
